Laboratory results reported in ChEMBL document CHEMBL1127813, “Pseudopeptide inhibitors of Ras farnesyl-protein transferase” (J Med Chem, 1994).
Activity calls are given as the source filed them. No cut-off for these calls is given here.

Legend:
[1] = biological target: T1, Protein farnesyltransferase (Mus musculus) (UniProt Q61239+Q8K2I1); assay: Inhibition of v-ras posttranslational processing in NIH3T3 cells at 1 uM; format: cell-based
Outline: (§1)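 NIH 3T3 cells expressing viral Ha-ras were metabolically labeled with [³⁵S]methionine while exposed to compound or solvent control. Cells were lysed after 24 h and Ras was immunoprecipitated to assess posttranslational processing. Scored as percent inhibition of processing; +++ means ≥90% inhibition. Lovastatin 15 μM was the reference.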

[2] = tested on: NIH3T3; assay: The cytotoxic endpoint, the highest nontoxic concentration for cultured NIH3T3 cells; format: functional, cell-based; conditions: Mus musculus
Outline: (§2)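 NIH3T3 fibroblasts exposed to compound for 48 h; viability read by MTT staining. Endpoint is the highest concentration tolerated without toxicity. Top concentration tested was 100 μM for most compounds; one lactone was dosed up to 1 mM.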

[3] = biological target: T2, Geranylgeranyl transferase type I (Bos taurus, UniProt P29702+Q5EAD5); assay: In vitro inhibition of bovine type-1 geranylgeranyl transferase; format: protein-complex assay
[4] = biological target: Protein farnesyltransferase (Bos taurus, UniProt P29702+P49355); assay: Inhibitory activity against Ras Farnesyl Protein transferase from bovine brain
Outline: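 FPTase purified from bovine brain (about 1 nM) incubated with [³H]FPP, recombinant Harvey-Ras and varying inhibitor concentrations. Protein was acid-precipitated and Ras-bound label counted by scintillation. IC50 is the concentration halving label incorporation relative to the no-inhibitor control, given as mean ± SEM with the number of determinations.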

[5] = biological target: T2, Geranylgeranyl transferase type I; assay: Inhibitory activity against bovine type-1 geranylgeranyl transferase.; format: protein-complex assay
[6] = biological target: T1, Protein farnesyltransferase (Mus musculus); assay: Inhibition of v-ras posttranslational processing in NIH3T3 cells at 15 uM; format: cell-based; outline: as §1
[7] = biological target: T1, Protein farnesyltransferase (Mus musculus); assay: Inhibition of v-ras posttranslational processing in NIH3T3 cells (No inhibition); format: cell-based; outline: as §1
[8] = tested on: NIH3T3; assay: Highest nontoxic concentration in NIH3T3 cells; format: functional, cell-based; conditions: Mus musculus; outline: as §2
[9] = biological target: T1, Protein farnesyltransferase (Mus musculus); assay: Inhibition of v-ras posttranslational processing in NIH3T3 cells at 5 uM (No inhibition); format: cell-based; outline: as §1
[10] = biological target: T1, Protein farnesyltransferase (Mus musculus); assay: Inhibition of v-ras posttranslational processing in NIH3T3 cells at 100 uM; format: cell-based; outline: as §1
[11] = biological target: T1, Protein farnesyltransferase (Mus musculus); assay: Inhibition of v-ras posttranslational processing in NIH3T3 cells at 10 uM; format: cell-based; outline: as §1
[12] = The binding affinity against Ras protein

Row | Structure (SMILES) | IC50 [4] [nM] | IC50 [5] [nM] | Concentration [2] [µM] | also measured
1 | CCC(C)[C@@H](CN[C@@H](Cc1ccccc1)C(=O)N[C@@H](CCSC)C(=O)OC)NCC(N)CS (stereo partly specified) |  |  | 1 | inhibition [1]: 10%
2 | CC[C@H](C)C(=O)O[C@H]1C[C@@H](C)C=C2C=C[C@H](C)[C@H](CC[C@@H]3C[C@@H](O)CC(=O)O3)[C@H]21 |  |  |  | inhibition [6]: > 90%
3 | CCC(C)[C@H](NCC(N)CS)C(=O)N[C@@H](Cc1ccccc1)C(=O)N[C@@H](CCSC)C(=O)OCc1ccccc1 (stereo partly specified) |  |  |  | Concentration [8]: 5 µM; inhibition [9]: inactive
4 | CCCCCCCCCCOC(=O)[C@H](CCSC)NC(=O)[C@H](Cc1ccccc1)NC(=O)[C@@H](NCC(N)CS)C(C)CC (stereo partly specified) |  |  |  | Concentration [8]: 2 µM
5 | CC[C@H](C)[C@H](NC(=O)[C@@H](NC[C@@H](N)CS)C(C)C)C(=O)N[C@@H](CCSC)C(=O)O | 7 | 28 |  | 
6 | CC[C@H](C)[C@H](NC[C@@H](N)CS)C(=O)N[C@H](C(=O)N[C@H]1CCOC1=O)[C@@H](C)CC |  |  | > 100 | inhibition [10]: 30%
7 | CC[C@@H](C)[C@H](NC[C@@H](NC[C@@H](N)CS)[C@H](C)CC)C(=O)N[C@H]1CCOC1=O |  |  | > 1000 | inhibition [10]: > 90%
8 | CCC(C)[C@@H](CN[C@@H](Cc1ccccc1)C(=O)N[C@@H](CCSC)C(=O)O)NCC(N)CS (stereo partly specified) | 4.8 |  | > 100 | IC50 [3]: 5750 nM; inhibition [10]: 30%
9 | CCOC(=O)[C@H](CCSC)NC(=O)[C@H](Cc1ccccc1)NC(=O)[C@@H](NCC(N)CS)C(C)CC (stereo partly specified) |  |  | 10 | inhibition [11]: 10%
10 | CCC(C)[C@@H](CN[C@@H](Cc1ccccc1)C(=O)N[C@@H](CCSC)C(=O)O)NCCCS (stereo partly specified) | 400 |  |  | IC50 [3]: > 10000 nM
11 | CC[C@H](C)[C@H](NC[C@@H](N)CS)C(=O)N[C@@H](Cc1ccccc1)C(=O)N[C@@H](CCSC)C(=O)O | 18 | 310 | > 100 | inhibition [10]: 10%
12 | CC[C@H](C)[C@H](NC(=O)[C@@H](N)CS)C(=O)N[C@@H](Cc1ccccc1)C(=O)N[C@@H](CCSC)C(=O)O | 27 | 300000 |  | 
13 | CC[C@H](C)[C@H](NC(=O)[C@@H](NC[C@@H](N)CS)C(C)C)C(=O)N[C@@H](CC(C)C)C(=O)O | 550 |  |  | 
14 | CC[C@H](C)[C@H](NC(=O)[C@@H](NCCCS)C(C)C)C(=O)N[C@@H](CCSC)C(=O)O | 29 | 2200 |  | 

Second part, led by results:

Row | IC50 [4] [nM] | IC50 [5] [nM] | Structure (SMILES) | Concentration [2] [µM] | also measured
15 | 140 |  | CCC(C)[C@H](NCC(N)CS)C(=O)N[C@H](CN[C@@H](CCSC)C(=O)O)Cc1ccccc1 (stereo partly specified) |  | IC50 [3]: 1100 nM
16 | 50 | > 10000 | CC[C@H](C)[C@H](NCCCS)C(=O)N[C@@H](Cc1ccccc1)C(=O)N[C@@H](CCSC)C(=O)O |  | 
17 | 42 | 8000 | CC[C@H](C)[C@H](NC[C@@H](N)CS)C(=O)N[C@H](C(=O)N[C@@H](CCO)C(=O)O)[C@@H](C)CC | > 100 | inhibition [7]: inactive
18 | 165 | 49000 | CC[C@H](C)[C@H](NC(=O)[C@@H](NC(=O)[C@@H](N)CS)C(C)C)C(=O)N[C@@H](CCSC)C(=O)O |  | 
19 | 150 |  | CCC(C)[C@H](NC[C@@H](NC(=O)[C@@H](N)CS)C(C)CC)C(=O)N[C@@H](CCO)C(=O)O (stereo partly specified) |  | 
20 | 20 | 45000 | CC[C@H](C)[C@H](NC[C@@H](NC[C@@H](N)CS)[C@@H](C)CC)C(=O)N[C@@H](CCO)C(=O)O | > 100 | inhibition [7]: inactive; Ki [12]: 20 nM
21 | 330 |  | CC[C@H](C)[C@H](NC(=O)[C@@H](NC(=O)[C@@H](N)CS)[C@@H](C)CC)C(=O)N[C@@H](CCO)C(=O)O |  | 
